The source made the active and inactive calls. No cut-off for these calls is given here.

Series [1] in a line: Effective permeability of compound in PBS buffer at pH 7.4 at 50 to 100 uM after 5 hrs by PAMPA. Type of series: ADME. Conditions: pH 7.4, 5 h, dose 50-100 µM. For orientation: In PAMPA a lipid-coated filter parts donor from acceptor wells.
Series [2] is described as follows: Toxicity in Wistar rat assessed anxiety like behavior at 0.5 to 1 mg/kg, ip measured after 30 mins by elevated plus-maze analysis. It counts as organism-based. Conditions: in vivo, 0.5 h, dose 0.5-1 mg/kg. The method, boiled down:
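Male Wistar rats, naive to the maze, were handled for 7 days. Compound at 0.5 or 1 mg/kg ip in saline/DMSO (0.2%). 30 min after dosing, each rat was placed in the maze centre facing an open arm, and open-arm entries and % time in open arms were scored over 5 min. No retesting; 8 animals.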

A short description of series [3]: Toxicity in Wistar rat assessed hypolocomotion at 0.5 to 1 mg/kg, ip measured after 30 mins by elevated plus-maze analysis. Conditions: in vivo, 0.5 h.
Series [4] deals with T1, Glucagon-like peptide 1 receptor (Rattus norvegicus, UniProt P32301).
T1 sequence (P32301 whole entry): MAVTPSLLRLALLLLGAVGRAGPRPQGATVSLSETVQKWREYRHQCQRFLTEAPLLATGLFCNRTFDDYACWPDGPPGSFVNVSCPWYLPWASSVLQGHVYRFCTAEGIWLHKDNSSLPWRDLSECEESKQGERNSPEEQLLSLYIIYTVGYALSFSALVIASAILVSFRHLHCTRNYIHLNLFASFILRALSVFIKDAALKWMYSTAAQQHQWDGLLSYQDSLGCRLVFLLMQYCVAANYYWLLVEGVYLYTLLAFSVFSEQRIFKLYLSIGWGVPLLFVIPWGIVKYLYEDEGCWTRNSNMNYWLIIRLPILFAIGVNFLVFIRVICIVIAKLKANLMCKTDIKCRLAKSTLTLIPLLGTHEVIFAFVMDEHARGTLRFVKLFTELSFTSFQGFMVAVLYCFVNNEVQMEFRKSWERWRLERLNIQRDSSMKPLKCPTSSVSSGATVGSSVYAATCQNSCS
The series is described as follows: Positive allosteric modulator activity at GLP-1R in rat INS1 beta-cells assessed potentiation of GLP-1(7-36)NH2 induced insulin secretion incubated for 30 mins in presence of high glucose condition by ELISA. It counts as cell-based. In general terms: In an ELISA, binding on a coated surface is turned into a signal by an enzyme label.

Series [5] deals with T2, Glucagon-like peptide 1 receptor (Rattus norvegicus) (UniProt P32301).
T2 sequence (whole entry): T1 sequence (P32301 whole entry)
The series is described as follows: Positive allosteric modulator activity at GLP-1R in rat INS1 beta-cells assessed potentiation of GLP-1(7-36)NH2 induced insulin secretion at 1 uM incubated for 30 mins in presence of 15 mM of glucose by ELISA. Conditions: filed as positive allosteric modulator. Type of series: cell-based. The method, boiled down: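 Rat INS-1 cells held in glucose-free medium for 1.5 h (100,000 cells/well). […] Medium was centrifuged at 4 °C and secreted insulin measured by ELISA.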

For `FC(F)(F)c1ccc(-c2noc(CN3CCCC(CN4CCOCC4)C3)n2)cc1` (stereo unspecified), in series [1], the Peff entry is recorded as “Active”. Besides, the Activity entry in series [2] and in series [3] was “Non-Toxic” throughout. In addition, the concentration giving a half-maximal response (EC50) in series [4] came to 8 pM.

Consider `FC(F)(F)c1ccc(-c2noc(CN3CCCCC3CCc3ccccn3)n2)cc1` (stereo unspecified), for which the result in series [5] was Active.

For `NC(=O)C1CCN(Cc2nc(-c3ccc(C(F)(F)F)cc3)no2)CC1`, in series [5], the result was Active.

The term EC50 denotes the midpoint of the concentration-response curve.

These data come from ChEMBL document CHEMBL5154825, “Discovery of V-0219: A Small-Molecule Positive Allosteric Modulator of the Glucagon-Like Peptide-1 Receptor toward Oral Treatment for "Diabesity"” (J Med Chem, 2022).
